For assay [1], the target named is Somatostatin receptor type 2 (Homo sapiens, UniProt P30874). Put plainly: Binding affinity towards human somatostatin receptor type 2 using [125I][Leu8,D-Trp22,Tyr25]SRIF-28 as radioligand. The method, boiled down:
(§1)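 Receptor autoradiography on 20-µm cryostat sections of pellets of cells stably expressing the cloned human receptor. Cell hosts: sst1 CHO-K1, sst2 CCL39, sst3 CCL39, sst5 CHO-K1. Sections were incubated with radioligand at 30 000 cpm/100 µL and displaced by unlabeled peptide from 0.1 to 1000 nM. SRIF-28 was run in parallel as control. IC50 was obtained by computer-assisted image quantification against calibrated isotope tissue standards.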

Assay [2] concerns the target Somatostatin receptor type 3 (Homo sapiens, UniProt P32745). The experiment in a line: Binding affinity towards human somatostatin receptor type 3 using [125I][Leu8,D-Trp22,Tyr25]SRIF-28 as radioligand. The method, boiled down: as §1
Assay [3] addresses Somatostatin receptor type 4 (Homo sapiens, UniProt P31391). Put plainly: Binding affinity towards human somatostatin receptor type 4 using [125I][Leu8,D-Trp22,Tyr25]SRIF-28 as radioligand.
Assay [4] addresses Somatostatin receptor type 1 (Homo sapiens, UniProt P30872). Put plainly: Binding affinity towards human somatostatin receptor type 1 using [125I][Leu8,D-Trp22,Tyr25]SRIF-28 as radioligand. A digest of the protocol:
as §1

Assay [5] deals with Somatostatin receptor type 5 (Homo sapiens, UniProt P35346). The experiment in a line: Binding affinity towards human somatostatin receptor type 5 using [125I][Leu8,D-Trp22,Tyr25]SRIF-28 as radioligand. The method, boiled down: as §1

A word on the IC50: it is the concentration that inhibits the measured activity by half.

The structures appear in SMILES notation. Numbered stars: 1 amine (or outer) side, 2 acyl side, 3 side chain; on linkers, the order of the positions; unused ones are H or OH. Bridge positions count the residues as written; N and C are the ends. Square brackets hold non-standard residues; d marks the D form. Peptide text beside a SMILES is read from it. * marks the point of attachment. Tyr(Nα-carbamoyl) = NC(=O)N[C@@H](Cc1ccc(O)cc1)C(=O)*; X3 = C[C@H](c1c[nH]c2ccccc12)[C@@H](N[*:1])C(=O)[*:2]; Trp(βS-Me) = C[C@@H](c1c[nH]c2ccccc12)[C@H](N)C(=O)O

Somatostatin receptor type 5, sequence (P35346 whole entry): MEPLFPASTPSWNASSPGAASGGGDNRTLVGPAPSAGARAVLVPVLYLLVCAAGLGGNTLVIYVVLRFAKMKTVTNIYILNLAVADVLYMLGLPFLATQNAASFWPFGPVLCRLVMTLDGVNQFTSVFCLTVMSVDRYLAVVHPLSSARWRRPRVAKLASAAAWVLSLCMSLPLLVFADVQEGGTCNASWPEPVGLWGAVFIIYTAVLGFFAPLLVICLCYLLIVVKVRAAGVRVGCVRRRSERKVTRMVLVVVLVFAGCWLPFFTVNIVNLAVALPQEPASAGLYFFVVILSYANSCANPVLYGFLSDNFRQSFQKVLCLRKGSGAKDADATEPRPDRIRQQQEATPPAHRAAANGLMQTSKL
Somatostatin receptor type 1, sequence (P30872 whole entry): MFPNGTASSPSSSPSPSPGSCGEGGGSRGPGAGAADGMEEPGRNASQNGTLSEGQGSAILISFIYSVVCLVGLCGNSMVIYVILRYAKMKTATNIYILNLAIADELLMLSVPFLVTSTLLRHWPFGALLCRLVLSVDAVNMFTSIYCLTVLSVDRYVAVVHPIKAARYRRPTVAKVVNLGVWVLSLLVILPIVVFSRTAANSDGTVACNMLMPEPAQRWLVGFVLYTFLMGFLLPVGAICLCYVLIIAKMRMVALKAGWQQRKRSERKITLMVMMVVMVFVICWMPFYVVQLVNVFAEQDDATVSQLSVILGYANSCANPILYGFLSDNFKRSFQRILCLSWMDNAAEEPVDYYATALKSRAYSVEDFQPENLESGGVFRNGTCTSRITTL
Somatostatin receptor type 2, sequence (P30874 whole entry): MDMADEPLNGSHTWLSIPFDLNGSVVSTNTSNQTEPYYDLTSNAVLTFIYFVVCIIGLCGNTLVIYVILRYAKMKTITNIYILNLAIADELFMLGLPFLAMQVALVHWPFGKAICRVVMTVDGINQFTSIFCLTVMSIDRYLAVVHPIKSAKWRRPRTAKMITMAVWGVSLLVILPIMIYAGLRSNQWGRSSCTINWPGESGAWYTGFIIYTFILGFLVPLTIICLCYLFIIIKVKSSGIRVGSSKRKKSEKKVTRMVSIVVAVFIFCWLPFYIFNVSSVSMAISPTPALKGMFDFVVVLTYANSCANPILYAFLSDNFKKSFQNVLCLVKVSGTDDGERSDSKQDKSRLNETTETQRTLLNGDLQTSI
Somatostatin receptor type 4, sequence (P31391 whole entry): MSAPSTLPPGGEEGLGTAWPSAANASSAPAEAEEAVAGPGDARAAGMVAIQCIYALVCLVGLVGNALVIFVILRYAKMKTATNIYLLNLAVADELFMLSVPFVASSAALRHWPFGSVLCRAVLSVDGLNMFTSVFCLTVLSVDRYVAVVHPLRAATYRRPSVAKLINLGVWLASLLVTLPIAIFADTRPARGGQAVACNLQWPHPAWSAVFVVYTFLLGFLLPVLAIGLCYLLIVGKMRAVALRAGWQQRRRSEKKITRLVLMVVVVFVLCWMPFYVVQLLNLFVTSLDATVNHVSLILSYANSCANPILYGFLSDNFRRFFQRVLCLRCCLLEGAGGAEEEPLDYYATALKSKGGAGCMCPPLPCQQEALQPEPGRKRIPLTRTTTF
Somatostatin receptor type 3, sequence (P32745 whole entry): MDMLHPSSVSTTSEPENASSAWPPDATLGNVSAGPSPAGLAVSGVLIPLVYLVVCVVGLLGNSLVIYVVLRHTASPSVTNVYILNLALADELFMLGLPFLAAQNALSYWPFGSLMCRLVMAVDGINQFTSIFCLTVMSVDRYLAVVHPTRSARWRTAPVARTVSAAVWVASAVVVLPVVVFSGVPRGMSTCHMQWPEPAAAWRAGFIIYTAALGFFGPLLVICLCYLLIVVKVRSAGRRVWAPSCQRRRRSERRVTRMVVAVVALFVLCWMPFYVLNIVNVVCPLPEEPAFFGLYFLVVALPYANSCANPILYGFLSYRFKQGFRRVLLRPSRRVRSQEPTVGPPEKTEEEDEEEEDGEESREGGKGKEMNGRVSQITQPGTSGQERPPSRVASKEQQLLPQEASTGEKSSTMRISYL

For `C[C@@H](O)[C@@H]1NC(=O)[C@H](CCCCN)NC(=O)[C@H]([C@@H](C)c2c[nH]c3ccccc23)NC(=O)[C@H](Cc2ccccc2)NC(=O)[C@H](Cc2ccccc2)NC(=O)[C@@H](NC(=O)[C@@H](N)Cc2ccc(O)cc2)CSSC[C@@H](C(=O)O)NC(=O)[C@H](Cc2ccccc2)NC1=O` (H-YCFF[Trp(βS-Me)]KTFC-OH; disulfide 2-9), the IC50 in assay [1] was determined as 48 nM; in assay [2] it was 116 nM; in assay [3], 0.9 nM; in assay [4], 88 nM.

On to `C[C@@H](O)[C@@H]1NC(=O)[C@H](CCCCN)NC(=O)[C@@H](Cc2c[nH]c3ccccc23)NC(=O)[C@H](Cc2ccccc2)NC(=O)[C@H](Cc2ccccc2)NC(=O)[C@@H](NC(N)=O)CSSC[C@@H](C(=O)O)NC(=O)[C@H](Cc2ccc(O)cc2)NC1=O` (stereo in doubt), for which the half-inhibitory concentration (IC50) in assay [1] was found to be 52 nM; in assay [2] it was 16 nM; in assay [3] it was 1 nM; in assay [4] it was 55 nM.

For the compound `C[C@@H]1NC(=O)[C@H](Cc2ccccc2)NC(=O)[C@@H](NC(=O)[C@@H](N)Cc2ccc(O)cc2)CSSC[C@@H](C(=O)O)NC(=O)[C@H](Cc2ccccc2)NC(=O)[C@H]([C@@H](C)O)NC(=O)[C@H](CCCCN)NC(=O)[C@@H]([C@@H](C)c2c[nH]c3ccccc23)NC1=O`, the IC50 in assay [1] was 46 nM; in assay [2], 381 nM; in assay [3], 5.6 nM; in assay [4], over 1000 nM.

Turning to `C[C@@H]1NC(=O)[C@H](Cc2ccccc2)NC(=O)[C@@H](NC(=O)[C@@H](N)Cc2ccc(O)c(I)c2)CSSC[C@@H](C(=O)O)NC(=O)[C@H](Cc2ccccc2)NC(=O)[C@H]([C@@H](C)O)NC(=O)[C@H](CCCCN)NC(=O)[C@H](Cc2c[nH]c3ccccc23)NC1=O`, the IC50 in assay [1] was over 1000 nM; in assay [2], 1020 nM; in assay [3], 3.5 nM; in assay [5], over 1000 nM; in assay [4] it was over 1000 nM.

In the case of `C[C@@H](O)[C@@H]1NC(=O)[C@H](CCCCN)NC(=O)[C@H](Cc2c[nH]c3ccccc23)NC(=O)[C@H](Cc2ccccc2)NC(=O)[C@H](Cc2ccccc2)NC(=O)[C@@H](N)CSSC[C@@H](C(=O)O)NC(=O)[C@H](Cc2ccc(O)cc2)NC1=O` (stereo in doubt), the IC50 in assay [1] stood at 43 nM; in assay [2], 10 nM; in assay [3], 1.3 nM; in assay [5], 24 nM; in assay [4], 6.5 nM.

Turning to `C[C@@H](O)[C@@H]1NC(=O)[C@H](CCCCN)NC(=O)[C@H](Cc2c[nH]c3ccccc23)NC(=O)[C@H](Cc2ccc(O)cc2)NC(=O)[C@H](Cc2ccccc2)NC(=O)[C@@H](N)CSSC[C@@H](C(=O)O)NC(=O)[C@H](Cc2ccccc2)NC1=O`, the IC50 in assay [1] was 54 nM; in assay [2], 22 nM; in assay [3] it was 1.3 nM; in assay [5] it was 63 nM; in assay [4], 27 nM.

In the case of `C[C@@H](O)[C@@H]1NC(=O)[C@H](CCCCN)NC(=O)[C@H](Cc2c[nH]c3ccccc23)NC(=O)[C@H](Cc2ccc(N)cc2)NC(=O)[C@H](Cc2ccccc2)NC(=O)[C@@H](NC(N)=O)CSSC[C@@H](C(=O)O)NC(=O)[C@H](Cc2ccc(O)cc2)NC1=O`, the IC50 in assay [1] is over 1000 nM.

With `C[C@@H]1NC(=O)[C@H](Cc2ccccc2)NC(=O)[C@@H](NC(=O)[C@H](Cc2ccc(O)cc2)NC(N)=O)CSSC[C@@H](C(=O)O)NC(=O)[C@H](Cc2ccccc2)NC(=O)[C@H]([C@@H](C)O)NC(=O)[C@H](CCCCN)NC(=O)[C@H](Cc2c[nH]c3ccccc23)NC1=O` ({Tyr(Nα-carbamoyl)}-CFAWKTFC-OH; disulfide 1-8), the IC50 in assay [3] is 2.4 nM; in assay [5], over 1000 nM; in assay [4], over 1000 nM.

Regarding `C[C@@H](O)[C@@H]1NC(=O)[C@H](CCCCN)NC(=O)[C@@H](Cc2c[nH]c3ccccc23)NC(=O)[C@H](Cc2ccccc2)NC(=O)[C@H](Cc2ccccc2)NC(=O)[C@@H](N)CSSC[C@@H](C(=O)O)NC(=O)[C@H](Cc2ccccc2)NC1=O` (H-CFF[dW]KTFC-OH; disulfide 1-8), the IC50 in assay [1] was found to be 41 nM; in assay [2], 13 nM; in assay [3], 1.8 nM; in assay [5], 46 nM; in assay [4] it was 27 nM.

For the compound `C[C@@H](O)[C@@H]1NC(=O)[C@H](CCCCN)NC(=O)[C@H]([C@@H](C)c2c[nH]c3ccccc23)NC(=O)[C@H](Cc2ccccc2)NC(=O)[C@H](Cc2ccccc2)NC(=O)[C@@H](N)CSSC[C@@H](C(=O)O)NC(=O)[C@H](Cc2ccccc2)NC1=O` (H-CFF[Trp(βS-Me)]KTFC-OH; disulfide 1-8), the half-inhibitory concentration (IC50) in assay [1] was 27 nM; in assay [2] it was 330 nM; in assay [3], 1.8 nM; in assay [5], 221 nM; in assay [4] it was 21 nM.

Take `C[C@@H]1NC(=O)[C@H](Cc2ccccc2)NC(=O)[C@@H](NC(=O)[C@@H](N)Cc2ccc(O)cc2)CSSC[C@@H](C(=O)O)NC(=O)[C@H](Cc2ccccc2)NC(=O)[C@H]([C@@H](C)O)NC(=O)[C@H](CCCCN)NC(=O)[C@H](Cc2c[nH]c3ccccc23)NC1=O`: the 50% inhibitory concentration (IC50) in assay [4] is over 1000 nM.

`COC(=O)[C@H](CCCN=C(N)N)NC(=O)CCCc1c(-c2ccccc2)[nH]c2c(F)cc(F)cc12` displayed a half-inhibitory concentration (IC50) in assay [3] of 4.2 nM.

In the case of `C[C@H](c1c[nH]c2ccccc12)[C@H]1NC(=O)[C@H](Cc2ccccc2)NC(=O)[C@H](Cc2ccccc2)NC(=O)[C@@H](N)CSSC[C@@H](C(=O)O)NC(=O)[C@H](Cc2ccccc2)NC(=O)[C@H]([C@@H](C)O)NC(=O)[C@H](CCCCN)NC1=O` (H-CFF[X3]KTFC-OH; disulfide 1-8), the IC50 was 40 nM in assay [1]; 53 nM in assay [2]; 4 nM in assay [3]; 42 nM in assay [5]; 49 nM in assay [4].

As for `C[C@@H](O)[C@@H]1NC(=O)[C@H](CCCCN)NC(=O)[C@H](Cc2c[nH]c3ccccc23)NC(=O)[C@H](CCCN)NC(=O)[C@H](Cc2ccccc2)NC(=O)[C@@H](NC(=O)[C@H](Cc2ccc(O)cc2)NC(N)=O)CSSC[C@@H](C(=O)O)NC(=O)[C@H](Cc2ccccc2)NC1=O`, the IC50 in assay [1] was 561 nM; in assay [2] it was over 1000 nM; in assay [3] it was 2.1 nM; in assay [4] it was 99 nM.

With `C[C@@H](O)[C@@H]1NC(=O)[C@H](CCCCN)NC(=O)[C@@H](Cc2c[nH]c3ccccc23)NC(=O)[C@H](Cc2ccccc2)NC(=O)[C@H](Cc2ccccc2)NC(=O)[C@@H](N)CSSC[C@@H](C(=O)O)NC(=O)[C@H](Cc2ccc(O)cc2)NC1=O` (stereo in doubt), the IC50 stood at 15.5 nM in assay [1]; 8.2 nM in assay [2]; 0.51 nM in assay [3]; 4.8 nM in assay [5]; 10.3 nM in assay [4].

With `C[C@@H](O)[C@@H]1NC(=O)[C@H](CCCCN)NC(=O)[C@H](Cc2c[nH]c3ccccc23)NC(=O)[C@H](Cc2ccccc2)NC(=O)[C@H](Cc2ccccc2)NC(=O)[C@@H](NC(=O)[C@@H](N)Cc2ccc(O)cc2)CSSC[C@@H](C(=O)O)NC(=O)[C@H](Cc2ccccc2)NC1=O` (H-YCFFWKTFC-OH; disulfide 2-9), the IC50 in assay [1] was found to be 179 nM; in assay [2], 57 nM; in assay [3], 1.6 nM; in assay [4], 13 nM.

In turn, `C[C@@H]1NC(=O)[C@H](Cc2ccccc2)NC(=O)[C@@H](N)CSSC[C@@H](C(=O)O)NC(=O)[C@H](Cc2ccccc2)NC(=O)[C@H]([C@@H](C)O)NC(=O)[C@H](CCCCN)NC(=O)[C@H](Cc2c[nH]c3ccccc23)NC1=O` yielded an IC50 in assay [4] of over 1000 nM.

As to `C[C@@H](O)[C@@H]1NC(=O)[C@H](CCCCN)NC(=O)[C@@H](Cc2c[nH]c3ccccc23)NC(=O)[C@H](Cc2ccc(N)cc2)NC(=O)[C@H](Cc2ccccc2)NC(=O)[C@@H](NC(N)=O)CSSC[C@@H](C(=O)O)NC(=O)[C@H](Cc2ccc(O)cc2)NC1=O`, the IC50 in assay [4] is over 1000 nM.

Take `C[C@@H](O)[C@@H]1NC(=O)[C@H](CCCCN)NC(=O)[C@@H](Cc2c[nH]c3ccccc23)NC(=O)[C@H](Cc2ccc(O)cc2)NC(=O)[C@H](Cc2ccccc2)NC(=O)[C@@H](N)CSSC[C@@H](C(=O)O)NC(=O)[C@H](Cc2ccccc2)NC1=O`: the IC50 in assay [1] was 25.7 nM; in assay [2], 35.7 nM; in assay [3] it was 1.8 nM; in assay [5] it was 20.3 nM; in assay [4] it was 117 nM.

In turn, `C[C@@H](O)[C@@H]1NC(=O)[C@H](CCCCN)NC(=O)[C@H](Cc2c[nH]c3ccccc23)NC(=O)[C@H](Cc2ccc(N)cc2)NC(=O)[C@H](Cc2ccccc2)NC(=O)[C@@H](N)CSSC[C@@H](C(=O)O)NC(=O)[C@H](Cc2ccccc2)NC1=O` displayed an IC50 in assay [2] of over 1000 nM.

Take `CC(O)[C@@H]1NC(=O)[C@H](CCCCN)NC(=O)[C@H](Cc2c[nH]c3ccccc23)NC(=O)[C@H](Cc2ccc(N)cc2)NC(=O)C(Cc2ccccc2)NC(=O)C(NC(N)=O)CSSC[C@@H](C(=O)O)NC(=O)[C@H](Cc2ccccc2)NC1=O` (single isomer, unassigned): the figures for the IC50 in assay [1], in assay [3] and in assay [5] were over 1000 nM, 1.5 nM and over 1000 nM, respectively.

`C[C@@H]1NC(=O)[C@H](Cc2ccccc2)NC(=O)[C@@H](N)CSSC[C@@H](C(=O)O)NC(=O)[C@H](Cc2ccccc2)NC(=O)[C@H]([C@@H](C)O)NC(=O)[C@H](CCCCN)NC(=O)[C@@H](Cc2c[nH]c3ccccc23)NC1=O`: the IC50 in assay [4] was over 1000 nM.
